# PubChem BioAssay AID465 (The Scripps Research Institute Molecular Screening Center, 2006)
# In all, about 62,000 compounds went through this assay and about 130 (0.21%) were called active. This is one part of a sample in which actives are shown more often than they occur.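 Rule for the calls: active = inhibition above the mean of all tested compounds plus 3 SD (cut at about 40% in these data); inactive = the rest.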
# Experiment: inhibitors of PMA/ionomycin-induced NF-kB reporter, primary screen, antigen receptor NF-kB inhibitor project, cell-based, HEK-293 luciferase reporter, luminescence (AID 465);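 note: 0% = stimulated DMSO wells and 100% = 10 µM reference inhibitor 5653914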
# Conditions: HEK-293 NF-kB luciferase reporter, at 3 µM, hits give high values
# Procedure, shortened: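 System: NF-kB luciferase reporter HEK-293 cells | Replication: Single test | Control set: DMSO vs reference inhibitor | Evaluation: % inhibition | Schedule: 1 h pretreatment, 16 h stimulation, 37 °C | Probe or stimulus: PMA with ionomycin | Compound dosing: One dose, 3 µM | Detection: Luciferase luminescence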
row,SMILES,inhibition
1,COC(=O)[C@H](C(C)C)n1c(C)c(C(C)=O)c(C(C)=O)c1C,-9.6% (inactive)
2,Cc1ccc(C)n1-c1ccncc1,4.5% (inactive)
3,CCCC(NC(=O)c1ccccc1)c1nc2ccccc2n1Cc1ccc(C(=O)OC)o1 (stereo not given),17.4% (inactive)
4,Cc1ccc(-c2noc(CCC(=O)Nc3ccccc3N3CCN(C)CC3)n2)cc1,-2% (inactive)
5,COC(=O)c1ccc(NC(=O)CN(c2ccc(C)cc2)S(=O)(=O)c2c(C)n[nH]c2C)cc1,21.2% (inactive)
6,CCN(CC)S(=O)(=O)c1cc(C(=O)Nc2ccccn2)ccc1C,-11.3% (inactive)
7,Cc1[nH]c2ccc(S(N)(=O)=O)cc2c1C,14.3% (inactive)
8,Cn1c(=O)c2c(nc(SCCNS(=O)(=O)c3ccccc3)n2C)n(C)c1=O,11.9% (inactive)
9,Cc1ccc(-c2cc(C(F)(F)F)n3nc(C(=O)N4CCCC4)cc3n2)cc1,13.3% (inactive)
10,CC(=O)OC(C(=O)NCCc1ccccc1)c1cccnc1 (stereo not given),15.3% (inactive)
11,CC1(C)NC(=O)N(CCOc2cccc(Oc3ccccc3)c2)C1=O,21.8% (inactive)
12,O=C(Cc1nn[nH]n1)NCCC1=CCCCC1,4.2% (inactive)
13,C=CCc1cccc2cc(C(=O)N3CCN(C(=O)OCC)CC3)c(=O)oc12,-6.7% (inactive)
14,O=S(N1CCCCCC1)C12CC3CC(CC(C3)C1)C2 (stereo not given),19.1% (inactive)
15,O=C1NC(c2cc3c(cc2Cl)OCO3)Oc2ccccc21 (stereo not given),6.8% (inactive)
16,CC(C)(C)NC(=O)Cn1nnc(-c2ccccc2Cl)n1,-10.7% (inactive)
17,O=C(O)CCC(=O)Nc1ccc(N2CCOCC2)cc1,7.6% (inactive)
18,COCCCN1C(=O)C(=O)/C(=C(/O)c2ccc3c(c2)CC(C)O3)C1c1cccnc1 (stereo not given),7.3% (inactive)
19,CC1=CC(C)(C)N(C(=O)CSc2nccn2C)c2cc(C)ccc21,0% (inactive)
20,CCC(=O)Nc1ccccc1C(=O)N1CCN(Cc2ccccc2)CC1,9.5% (inactive)
21,O=c1ccc2cc(S(=O)(=O)N3CCN(c4ccccc4)CC3)ccc2o1,10.7% (inactive)
22,CCOC(=O)CSc1nncc2ccc(OC)c(OC)c12,2% (inactive)
23,Cn1c(=O)n(C)c2cc(C(=O)Nc3ccc4c(c3)OCO4)ccc21,40.7% (active)
24,CCCC(=O)Nc1nnc(CC(=O)OCC)s1,9.9% (inactive)
25,O=C(Cc1c(F)cccc1Cl)N1CCN(C(=O)c2ccco2)CC1,10.7% (inactive)
26,O=C(Cc1cccs1)N1CCCC(c2nc(-c3ccc(S(=O)(=O)N4CCCC4)cc3)no2)C1 (stereo not given),6.1% (inactive)
27,COc1cccc(NS(=O)(=O)c2ccc3[nH]cc(C(=O)NCCCOC(C)C)c(=O)c3c2)c1,9% (inactive)
28,Cc1[nH]c2ccccc2c1C(=O)CSCC(=O)O,16% (inactive)

row,SMILES,inhibition
1,CCCN1C2=C(C(=O)CCC2)C(c2ccc(O)c(Br)c2)C2=C1CCCC2=O,-2.4% (inactive)
2,Cc1ccnc(N2CCN(C(=O)CSc3nc4ccccc4nc3N3CCCCC3)CC2)c1,5.5% (inactive)
3,Cc1cc(C(=O)COC(=O)c2cccs2)c(C)n1-c1c(C)n(C)n(-c2ccccc2)c1=O,20% (inactive)
4,COC(=O)c1ccccc1NC(=O)c1ccccc1NS(C)(=O)=O,14.9% (inactive)
5,CCCn1cc(SCC(N)=O)c2ccccc21,2.8% (inactive)
6,N#CCCn1cnc2ccccc21,13.5% (inactive)
7,CCn1cc(C(=O)NC2CCCCCC2)c(=O)c2cc(S(=O)(=O)N3CCCCC3)ccc21,20.8% (inactive)
8,CCN(CC)S(=O)(=O)c1ccc2nc(COC(=O)c3n[nH]c4ccccc34)[nH]c2c1,12.4% (inactive)
9,CCOC(=O)c1cc(C)sc1NC(=O)C1CCC1,0.1% (inactive)
10,O=C(NCc1ccco1)C1CCCN(S(=O)(=O)c2cccc3nonc23)C1 (stereo not given),0.7% (inactive)
11,Cc1cccc(NC(=O)C2CCCN2S(=O)(=O)c2ccc(F)cc2)c1C (stereo not given),19.8% (inactive)
12,COC(=O)NC1(C(F)(F)F)NC(=O)N(C2CCCCC2)C1=O (stereo not given),9.8% (inactive)
13,O=C(CN1C(=O)NC2(CCCCC2)C1=O)NCCC1=CCCCC1,17.4% (inactive)
14,CCOC(=O)Cc1csc(NC(=O)CN(C)S(=O)(=O)c2ccc3c(c2)CCC(=O)N3)n1,0.2% (inactive)
15,O=c1cccc(-c2ccc(Br)cc2)o1,10.6% (inactive)
16,O=C(O)c1cccc2c1C(=O)N(C1CCCCC1)C2,8.4% (inactive)
17,CCCCc1nc2c(=O)[nH]c3ccccc3c2o1,7.6% (inactive)
18,Cc1cc(C)c(S(=O)(=O)NCCCN2CCOCC2)cc1Br,11.3% (inactive)
19,CCCCNc1nc2ccccc2nc1NS(=O)(=O)c1cccs1,3.3% (inactive)
20,CCOC(=O)c1c(C)[nH]c(C(=O)NCc2ccccc2OC)c1C,-10.8% (inactive)
21,CC(C)C(=O)N1CCN(CCN=CC2=C(O)CC(c3ccco3)CC2=O)CC1 (stereo not given),9.5% (inactive)
22,COc1cccc(NC(=O)Cn2cnc3sc(C)c(S(=O)(=O)N4CCN(C)CC4)c3c2=O)c1,11.9% (inactive)
23,COc1cc(Cl)c(C)cc1NC(=O)CSc1nnc(-c2ccco2)n1CC(C)C,14.8% (inactive)
24,COc1ccc(-c2nnc(SC(=O)N3c4ccccc4Sc4ccccc43)o2)cc1,9.5% (inactive)
25,COc1cccc(N(CC(=O)Nc2cccc(F)c2)S(C)(=O)=O)c1,22.4% (inactive)
26,CCOC(=O)CNC(=O)c1nn(-c2cccc(OC)c2)c(=O)c2ccccc12,5.1% (inactive)
27,Cc1cccc(NC(=O)c2ccc3ccccc3n2)n1,-33.4% (inactive)
